How the values were obtained:
human TRPC6 (hTRPC6-WT) = human TRPC6 (hTRPC6-WT) (Homo sapiens, UniProt Q9Y210); experiment: whole-cell patch-clamp, hTRPC6-WT expressed in HEK293 cells; type: cell-based
Method in brief: (§1)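 Transiently transfected HEK293 cells expressing mouse or human TRPC6 WT, or sequence-verified mouse point mutants, recorded 24–48 h post-transfection. Conventional whole-cell clamp at −60 mV and 23 °C, gap-free; test compound applied by Y-tube. Pipette: CsCl/HEPES/BAPTA, 400 nM free Ca2+, pH 7.2. Bath: NaCl-based, 2 mM CaCl2, pH 7.4. EC50 from Hill fit of concentration–current data. Mutant screen used current ratios (10/5 μM or 3/1 μM). At least 3 transfection batches.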

mTRPC6 mutant ^mY704W = mTRPC6 mutant ^mY704W (Mus musculus, UniProt Q61143, Y704W); experiment: whole-cell patch-clamp, mTRPC6 mutant Y704W; type: cell-based
Method in brief: as §1

mTRPC6 mutant ^mK697R = mTRPC6 mutant ^mK697R (Mus musculus, UniProt Q61143, K697R); experiment: whole-cell patch-clamp, mTRPC6 mutant K697R; type: cell-based
Method in brief: as §1

mTRPC6 mutant ^mR463K = experiment: whole-cell patch-clamp, mTRPC6 mutant R463K; type: cell-based, mouse; conditions: ^mR463K (S1 pocket)
Method in brief: as §1

mTRPC6 mutant ^mT487L = experiment: whole-cell patch-clamp, mTRPC6 mutant T487L; type: cell-based, mouse; conditions: ^mT487L (S1 pocket)
Method in brief: as §1

mTRPC6 mutant ^mF490W = experiment: whole-cell patch-clamp, mTRPC6 mutant F490W; type: cell-based, mouse; conditions: ^mF490W (S1 pocket)
Method in brief: as §1

mTRPC6 mutant ^mS685T = mTRPC6 mutant ^mS685T (Mus musculus, UniProt Q61143, S685T); experiment: whole-cell patch-clamp, mTRPC6 mutant S685T; type: cell-based; conditions: ^mS685T (S3 pocket)
Method in brief: as §1

mTRPC6 mutant ^mW679F = mTRPC6 mutant ^mW679F (Mus musculus, UniProt Q61143, W679F); experiment: whole-cell patch-clamp, mTRPC6 mutant W679F; type: cell-based; conditions: saturated agonist
Method in brief: as §1

mTRPC6 mutant ^mF674A = mTRPC6 mutant ^mF674A (Mus musculus, UniProt Q61143, F674A); experiment: whole-cell patch-clamp, mTRPC6 mutant F674A; type: cell-based; conditions: saturated agonist
Method in brief: as §1

mTRPC6 mutant ^mE700A = mTRPC6 mutant ^mE700A (Mus musculus, UniProt Q61143, E700A); experiment: whole-cell patch-clamp, mTRPC6 mutant E700A; type: cell-based; conditions: saturated agonist
Method in brief: as §1

mTRPC6 mutant ^mY704A = mTRPC6 mutant ^mY704A (Mus musculus, UniProt Q61143, Y704A); experiment: whole-cell patch-clamp, mTRPC6 mutant Y704A; type: cell-based; conditions: saturated agonist
Method in brief: as §1

hTRPC6 mutant ^hE673D = hTRPC6 mutant ^hE673D (Homo sapiens, UniProt Q9Y210, E673D); experiment: whole-cell patch-clamp, hTRPC6 mutant E673D; type: cell-based
hTRPC6 mutant ^hN702Q = hTRPC6 mutant ^hN702Q (Homo sapiens, UniProt Q9Y210, N702Q); experiment: whole-cell patch-clamp, hTRPC6 mutant N702Q; type: cell-based
TRPC6 = target: T1, TRPC6 (Mus musculus, UniProt Q61143); experiment: macro-patch recordings in outside-out and inside-out configurations; type: cell-based
T1 sequence (Q61143 1-930): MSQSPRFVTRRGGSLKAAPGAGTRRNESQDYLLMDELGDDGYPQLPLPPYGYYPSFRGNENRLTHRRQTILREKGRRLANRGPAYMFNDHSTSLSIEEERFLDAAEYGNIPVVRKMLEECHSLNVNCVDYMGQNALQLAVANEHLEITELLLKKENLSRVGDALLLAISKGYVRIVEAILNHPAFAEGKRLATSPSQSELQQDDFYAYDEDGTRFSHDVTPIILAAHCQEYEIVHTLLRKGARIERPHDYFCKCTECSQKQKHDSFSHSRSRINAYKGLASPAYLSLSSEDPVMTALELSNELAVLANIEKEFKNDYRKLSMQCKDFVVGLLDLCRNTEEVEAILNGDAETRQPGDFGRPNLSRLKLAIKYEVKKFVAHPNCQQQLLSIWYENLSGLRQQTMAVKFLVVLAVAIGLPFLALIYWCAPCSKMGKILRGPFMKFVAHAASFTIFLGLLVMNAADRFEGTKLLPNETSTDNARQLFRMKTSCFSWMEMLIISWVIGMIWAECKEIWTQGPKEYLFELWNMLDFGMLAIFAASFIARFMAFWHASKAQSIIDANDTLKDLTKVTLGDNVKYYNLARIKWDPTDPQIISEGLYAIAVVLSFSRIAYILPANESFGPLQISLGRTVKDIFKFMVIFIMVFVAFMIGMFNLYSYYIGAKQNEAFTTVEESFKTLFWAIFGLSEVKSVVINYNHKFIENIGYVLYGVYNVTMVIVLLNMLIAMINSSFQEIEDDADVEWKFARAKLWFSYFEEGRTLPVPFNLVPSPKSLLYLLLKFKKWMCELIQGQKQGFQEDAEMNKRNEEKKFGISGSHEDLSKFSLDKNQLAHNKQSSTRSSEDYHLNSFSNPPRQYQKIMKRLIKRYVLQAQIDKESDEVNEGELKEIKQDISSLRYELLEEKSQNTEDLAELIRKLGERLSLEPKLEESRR
Method in brief: (§2)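 Excised outside-out or inside-out patches (macro-patch or single-channel) from transfected HEK293 cells, 24–48 h post-transfection, 23 °C. Polished borosilicate pipettes of 8–12 MΩ; holding potential −60 mV. Same solutions as whole-cell recordings (CsCl-based internal, 400 nM free Ca2+, pH 7.2; NaCl-based external, pH 7.4). Sampled at 50 kHz, 2 kHz filter, low-pass 300 Hz; unitary current and conductance measured.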

mTRPC6^W679F = mTRPC6^W679F (Mus musculus, UniProt Q61143, W679F); experiment: single-channel outside-out recording, mTRPC6 W679F; type: cell-based; conditions: 100 μM agonist, −60 mV
Method in brief: as §2

mTRPC6 mutant ^mK697R, sequence (Q61143 whole entry K697R): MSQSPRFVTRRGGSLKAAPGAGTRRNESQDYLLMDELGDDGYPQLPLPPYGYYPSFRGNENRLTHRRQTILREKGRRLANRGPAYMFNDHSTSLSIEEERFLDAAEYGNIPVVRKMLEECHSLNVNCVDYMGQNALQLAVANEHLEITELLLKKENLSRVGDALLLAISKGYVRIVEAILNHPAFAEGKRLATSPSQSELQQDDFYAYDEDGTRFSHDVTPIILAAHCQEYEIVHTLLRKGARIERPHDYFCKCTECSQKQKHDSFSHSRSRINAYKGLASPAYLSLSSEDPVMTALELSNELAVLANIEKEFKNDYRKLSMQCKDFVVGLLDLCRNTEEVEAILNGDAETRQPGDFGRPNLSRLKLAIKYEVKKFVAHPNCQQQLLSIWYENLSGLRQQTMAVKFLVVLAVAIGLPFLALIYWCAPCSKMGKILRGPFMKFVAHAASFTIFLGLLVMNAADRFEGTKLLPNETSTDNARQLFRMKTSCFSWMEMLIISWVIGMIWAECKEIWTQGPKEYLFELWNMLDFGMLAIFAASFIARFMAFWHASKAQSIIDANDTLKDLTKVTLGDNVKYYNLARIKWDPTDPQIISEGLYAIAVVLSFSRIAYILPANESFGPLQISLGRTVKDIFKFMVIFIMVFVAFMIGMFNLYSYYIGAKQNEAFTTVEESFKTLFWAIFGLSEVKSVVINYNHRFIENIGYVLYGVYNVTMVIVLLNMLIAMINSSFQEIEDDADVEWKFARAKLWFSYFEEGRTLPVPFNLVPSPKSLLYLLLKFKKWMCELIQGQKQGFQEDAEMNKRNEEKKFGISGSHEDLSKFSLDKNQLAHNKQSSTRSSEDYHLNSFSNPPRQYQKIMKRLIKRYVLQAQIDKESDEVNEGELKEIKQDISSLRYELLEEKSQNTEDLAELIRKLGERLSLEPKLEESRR
mTRPC6 mutant ^mY704W, sequence (Q61143 whole entry Y704W): as the sequence (Q61143 whole entry K697R) above, with R697K, Y704W counted along it
mTRPC6 mutant ^mS685T, sequence (Q61143 whole entry S685T): as the sequence (Q61143 whole entry K697R) above, with S685T, R697K counted along it
human TRPC6 (hTRPC6-WT), sequence (Q9Y210 whole entry): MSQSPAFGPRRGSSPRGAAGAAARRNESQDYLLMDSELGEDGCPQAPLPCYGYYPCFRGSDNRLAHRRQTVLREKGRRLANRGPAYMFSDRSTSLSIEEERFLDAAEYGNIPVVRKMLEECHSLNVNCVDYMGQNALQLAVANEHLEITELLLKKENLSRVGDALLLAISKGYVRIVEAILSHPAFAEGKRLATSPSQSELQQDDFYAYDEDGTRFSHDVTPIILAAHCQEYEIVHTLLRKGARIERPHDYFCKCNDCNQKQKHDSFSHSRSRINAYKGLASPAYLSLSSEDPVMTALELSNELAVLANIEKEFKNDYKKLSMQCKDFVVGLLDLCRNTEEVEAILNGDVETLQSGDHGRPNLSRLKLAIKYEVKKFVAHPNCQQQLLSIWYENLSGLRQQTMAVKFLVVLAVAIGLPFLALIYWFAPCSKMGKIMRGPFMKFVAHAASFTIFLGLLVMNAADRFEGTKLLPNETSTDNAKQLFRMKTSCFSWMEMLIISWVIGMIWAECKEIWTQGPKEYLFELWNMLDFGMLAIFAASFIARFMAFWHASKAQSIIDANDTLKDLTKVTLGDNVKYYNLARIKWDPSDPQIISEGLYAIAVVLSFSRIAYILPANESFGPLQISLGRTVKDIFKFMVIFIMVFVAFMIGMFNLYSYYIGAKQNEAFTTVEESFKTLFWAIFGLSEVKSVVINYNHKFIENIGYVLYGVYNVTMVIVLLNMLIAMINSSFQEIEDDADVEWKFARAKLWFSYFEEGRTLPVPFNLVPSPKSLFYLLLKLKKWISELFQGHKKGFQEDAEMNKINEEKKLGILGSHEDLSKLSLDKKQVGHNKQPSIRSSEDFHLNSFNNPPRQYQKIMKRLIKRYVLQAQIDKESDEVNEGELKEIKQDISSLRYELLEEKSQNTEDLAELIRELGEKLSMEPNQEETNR
mTRPC6 mutant ^mY704A, sequence (Q61143 whole entry Y704A): as the sequence (Q61143 whole entry K697R) above, with R697K, Y704A counted along it
mTRPC6 mutant ^mW679F, sequence (Q61143 whole entry W679F): as the sequence (Q61143 whole entry K697R) above, with W679F, R697K counted along it
mTRPC6^W679F, sequence (Q61143 whole entry W679F): as the sequence (Q61143 whole entry K697R) above, with W679F, R697K counted along it
hTRPC6 mutant ^hE673D, sequence (Q9Y210 whole entry E673D): as the sequence (Q9Y210 whole entry) above, with E673D counted along it
mTRPC6 mutant ^mE700A, sequence (Q61143 whole entry E700A): as the sequence (Q61143 whole entry K697R) above, with R697K, E700A counted along it
mTRPC6 mutant ^mF674A, sequence (Q61143 whole entry F674A): as the sequence (Q61143 whole entry K697R) above, with F674A, R697K counted along it
hTRPC6 mutant ^hN702Q, sequence (Q9Y210 whole entry N702Q): as the sequence (Q9Y210 whole entry) above, with N702Q counted along it

`CCOC(=O)N1CCC(c2cc(O)n3nc(C)c(-c4ccc(F)cc4)c3n2)CC1` [M085, Ethyl 4-(3-(4-fluorophenyl)-7-hydroxy-2-methylpyrazolo[1,5-a]pyrimidin-5-yl)piperidine-1-carboxylate] was tested, and the EC50 (human TRPC6 (hTRPC6-WT)) was 2.94 ± 0.7 µM, the EC50 (mTRPC6 mutant ^mY704W) was 26.7 ± 4.04 µM and the “Imax (maximal current density)” value (mTRPC6 mutant ^mY704W; ^mY704W, 100 μM agonist) was 3.27 ± 1.12 pA/pF. For the same molecule, the EC50 (mTRPC6 mutant ^mK697R) was 14.1 ± 1.95 µM, the “Imax (maximal current density)” value (mTRPC6 mutant ^mK697R; ^mK697R, 100 μM agonist) was 25.58 ± 1.86 pA/pF and the “ratio of M085 activation current I10 μM/I5 μM” value (mTRPC6 mutant ^mR463K) was 1.54 ± 0.17. The “ratio of M085 activation current I10 μM/I5 μM” value (mTRPC6 mutant ^mT487L) was 1.26 ± 0.22, the “ratio of M085 activation current I10 μM/I5 μM” value (mTRPC6 mutant ^mF490W) was 1.91 ± 0.12 and the agonistic effect (mTRPC6 mutant ^mS685T) was “loss of agonistic effect”. The “agonist-induced current (channel function)” value (mTRPC6 mutant ^mW679F) was “complete loss of function”, the agonist-induced current (mTRPC6 mutant ^mF674A) was “disappearance” and the agonist-induced current (mTRPC6 mutant ^mE700A) was “disappearance”. The agonist-induced current (mTRPC6 mutant ^mY704A) was “disappearance”, the EC50 (hTRPC6 mutant ^hE673D) was 22.1 ± 5.46 µM and the EC50 (hTRPC6 mutant ^hN702Q) was 54.5 ± 6.53 µM. For the same molecule, the “current in inside-out configuration” value (TRPC6; 100 μM agonist, inside-out macro-patch) was “no currents were recorded”, the “current in outside-out configuration” value (TRPC6; 100 μM agonist, outside-out macro-patch) was “could be recorded” and the cell membrane permeability (TRPC6; implied from inside-out/outside-out recordings) was “relatively low”. For the same molecule, the unit current (mTRPC6^W679F) was “did not record unit currents”.
